Test results as given in ChEMBL document CHEMBL4351000, “Inhibitory selectivity among class I HDACs has a major impact on inflammatory gene expression in macrophages” (Eur J Med Chem, 2019).
pIC50: −log10 of the molar value. Active and inactive are the calls of the source. No cut-off for these calls is given here.

Columns and labels:
Histone deacetylase 2 = Histone deacetylase 2 (Homo sapiens, UniProt Q92769); experiment: Inhibition of human recombinant C-terminal FLAG-tagged HDAC2 using Boc-Lys-(epsilon-Ac)-AMC as fluorogenic substrate incubated for 90 mins by fluorescence based assay
Sequence of Histone deacetylase 2 (Q92769 whole entry): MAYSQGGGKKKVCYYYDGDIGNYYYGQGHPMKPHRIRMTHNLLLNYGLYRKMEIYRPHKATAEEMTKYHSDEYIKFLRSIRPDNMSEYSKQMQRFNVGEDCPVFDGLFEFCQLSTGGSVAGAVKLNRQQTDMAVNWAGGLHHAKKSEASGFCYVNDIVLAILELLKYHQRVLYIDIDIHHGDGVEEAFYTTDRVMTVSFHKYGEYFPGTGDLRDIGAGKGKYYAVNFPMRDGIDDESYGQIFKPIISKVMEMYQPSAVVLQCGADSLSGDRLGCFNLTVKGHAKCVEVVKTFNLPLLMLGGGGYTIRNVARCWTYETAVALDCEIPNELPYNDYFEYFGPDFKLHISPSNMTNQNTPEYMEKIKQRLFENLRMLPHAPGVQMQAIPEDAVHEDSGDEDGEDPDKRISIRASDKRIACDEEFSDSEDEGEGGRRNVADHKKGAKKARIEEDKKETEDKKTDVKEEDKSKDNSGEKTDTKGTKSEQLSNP

[1] = target: Histone deacetylase 3/Nuclear receptor corepressor 2 (HDAC3/NCoR2) (Homo sapiens, UniProt O15379); experiment: Inhibition of human recombinant C-terminal His-tagged HDAC3/NCOR2 using Boc-Lys-(epsilon-Ac)-AMC as fluorogenic substrate incubated for 90 mins by fluorescence based assay; type: protein-complex assay
Sequence of Histone deacetylase 3/Nuclear receptor corepressor 2 (HDAC3/NCoR2) (O15379 whole entry): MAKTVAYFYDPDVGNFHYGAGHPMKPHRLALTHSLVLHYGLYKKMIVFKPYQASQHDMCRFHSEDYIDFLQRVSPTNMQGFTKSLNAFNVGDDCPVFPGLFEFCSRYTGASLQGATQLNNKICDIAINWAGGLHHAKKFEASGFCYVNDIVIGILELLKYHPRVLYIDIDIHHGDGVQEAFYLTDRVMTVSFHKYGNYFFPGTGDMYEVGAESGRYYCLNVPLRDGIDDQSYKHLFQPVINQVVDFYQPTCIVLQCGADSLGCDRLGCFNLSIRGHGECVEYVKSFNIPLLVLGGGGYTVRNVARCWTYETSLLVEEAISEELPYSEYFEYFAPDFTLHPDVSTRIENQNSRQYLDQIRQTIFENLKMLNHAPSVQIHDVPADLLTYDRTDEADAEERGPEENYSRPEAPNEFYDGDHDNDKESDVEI
Sequence of Histone deacetylase 3/Nuclear receptor corepressor 2 (HDAC3/NCoR2) (Q9Y618 whole entry, further chain): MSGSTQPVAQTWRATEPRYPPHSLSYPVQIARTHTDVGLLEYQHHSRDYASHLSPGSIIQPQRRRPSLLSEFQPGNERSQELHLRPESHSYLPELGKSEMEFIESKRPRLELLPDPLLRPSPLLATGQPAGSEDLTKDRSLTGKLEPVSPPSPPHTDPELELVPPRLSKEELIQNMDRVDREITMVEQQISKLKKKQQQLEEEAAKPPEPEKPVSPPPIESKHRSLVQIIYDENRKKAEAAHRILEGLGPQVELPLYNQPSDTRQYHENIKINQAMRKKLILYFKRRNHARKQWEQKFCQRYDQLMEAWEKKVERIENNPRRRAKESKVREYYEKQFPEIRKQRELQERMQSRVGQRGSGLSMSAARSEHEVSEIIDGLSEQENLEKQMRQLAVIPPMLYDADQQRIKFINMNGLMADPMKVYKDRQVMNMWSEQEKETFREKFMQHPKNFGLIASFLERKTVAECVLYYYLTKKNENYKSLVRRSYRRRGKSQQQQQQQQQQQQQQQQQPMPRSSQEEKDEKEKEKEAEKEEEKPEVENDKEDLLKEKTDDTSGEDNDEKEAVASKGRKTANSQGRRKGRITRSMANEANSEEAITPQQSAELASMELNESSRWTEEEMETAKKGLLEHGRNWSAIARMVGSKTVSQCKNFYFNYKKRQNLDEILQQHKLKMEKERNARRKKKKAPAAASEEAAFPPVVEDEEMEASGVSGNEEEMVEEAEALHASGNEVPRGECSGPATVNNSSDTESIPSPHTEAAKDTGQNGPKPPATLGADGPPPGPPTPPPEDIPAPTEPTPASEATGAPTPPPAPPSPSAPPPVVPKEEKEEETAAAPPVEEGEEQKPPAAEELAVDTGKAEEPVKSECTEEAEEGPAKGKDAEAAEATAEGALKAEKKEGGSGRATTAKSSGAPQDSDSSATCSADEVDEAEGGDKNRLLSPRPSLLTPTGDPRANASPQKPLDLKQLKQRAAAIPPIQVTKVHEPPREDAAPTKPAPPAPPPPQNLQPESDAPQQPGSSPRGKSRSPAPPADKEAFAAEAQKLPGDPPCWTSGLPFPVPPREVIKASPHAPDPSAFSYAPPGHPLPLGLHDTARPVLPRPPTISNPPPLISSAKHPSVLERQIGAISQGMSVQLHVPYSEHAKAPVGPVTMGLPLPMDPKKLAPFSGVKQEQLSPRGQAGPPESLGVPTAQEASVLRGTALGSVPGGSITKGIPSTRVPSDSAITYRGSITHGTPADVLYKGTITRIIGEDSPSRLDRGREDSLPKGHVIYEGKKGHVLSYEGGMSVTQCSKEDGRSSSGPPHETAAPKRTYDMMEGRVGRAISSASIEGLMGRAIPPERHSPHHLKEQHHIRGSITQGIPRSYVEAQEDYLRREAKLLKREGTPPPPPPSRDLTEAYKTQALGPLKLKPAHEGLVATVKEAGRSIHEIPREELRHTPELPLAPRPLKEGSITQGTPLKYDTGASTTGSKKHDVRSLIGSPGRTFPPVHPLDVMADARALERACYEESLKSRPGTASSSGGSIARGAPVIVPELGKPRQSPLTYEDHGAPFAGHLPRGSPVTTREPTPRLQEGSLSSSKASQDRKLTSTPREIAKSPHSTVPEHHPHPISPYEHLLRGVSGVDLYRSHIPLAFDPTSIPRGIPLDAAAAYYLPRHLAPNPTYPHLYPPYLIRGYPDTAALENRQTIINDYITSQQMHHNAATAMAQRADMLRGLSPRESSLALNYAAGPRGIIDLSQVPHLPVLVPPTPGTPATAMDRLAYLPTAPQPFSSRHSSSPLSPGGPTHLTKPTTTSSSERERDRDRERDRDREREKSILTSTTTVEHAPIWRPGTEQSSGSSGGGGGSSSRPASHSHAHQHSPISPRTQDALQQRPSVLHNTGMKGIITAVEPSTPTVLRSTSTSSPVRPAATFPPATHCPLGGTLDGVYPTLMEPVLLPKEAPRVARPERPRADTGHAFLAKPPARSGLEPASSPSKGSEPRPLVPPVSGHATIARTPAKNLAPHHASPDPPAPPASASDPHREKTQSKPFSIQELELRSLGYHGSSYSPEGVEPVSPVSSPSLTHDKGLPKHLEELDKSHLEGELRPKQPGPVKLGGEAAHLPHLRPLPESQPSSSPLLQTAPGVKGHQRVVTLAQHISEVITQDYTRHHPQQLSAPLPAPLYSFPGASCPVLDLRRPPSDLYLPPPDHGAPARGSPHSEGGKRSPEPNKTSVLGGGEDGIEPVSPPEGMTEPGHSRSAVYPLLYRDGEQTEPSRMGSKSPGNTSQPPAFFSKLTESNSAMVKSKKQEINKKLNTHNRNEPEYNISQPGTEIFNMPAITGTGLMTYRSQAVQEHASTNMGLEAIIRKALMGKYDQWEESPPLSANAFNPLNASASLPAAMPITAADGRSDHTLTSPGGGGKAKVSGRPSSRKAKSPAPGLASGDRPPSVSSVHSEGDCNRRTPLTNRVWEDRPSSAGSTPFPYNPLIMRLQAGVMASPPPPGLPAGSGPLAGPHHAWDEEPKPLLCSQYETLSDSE

Histone deacetylase 1 = Histone deacetylase 1 (Homo sapiens, UniProt Q13547); experiment: Inhibition of human recombinant C-terminal His/FLAG-tagged HDAC1 using Boc-Lys-(epsilon-Ac)-AMC as fluorogenic substrate incubated for 90 mins by fluorescence based assay
Sequence of Histone deacetylase 1 (Q13547 whole entry): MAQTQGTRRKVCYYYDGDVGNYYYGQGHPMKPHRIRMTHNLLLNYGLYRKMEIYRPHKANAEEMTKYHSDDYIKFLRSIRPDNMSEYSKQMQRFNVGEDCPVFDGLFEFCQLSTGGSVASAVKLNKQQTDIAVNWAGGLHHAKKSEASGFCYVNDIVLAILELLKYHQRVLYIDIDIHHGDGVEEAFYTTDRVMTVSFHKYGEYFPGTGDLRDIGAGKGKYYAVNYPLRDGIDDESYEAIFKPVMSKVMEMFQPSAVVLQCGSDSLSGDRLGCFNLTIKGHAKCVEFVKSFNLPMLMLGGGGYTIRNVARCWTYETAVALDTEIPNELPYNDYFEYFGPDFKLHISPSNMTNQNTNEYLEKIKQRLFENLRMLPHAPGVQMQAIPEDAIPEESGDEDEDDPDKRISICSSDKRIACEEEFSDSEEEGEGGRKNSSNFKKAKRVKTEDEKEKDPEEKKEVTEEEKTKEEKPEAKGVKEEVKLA

RAW264.7 = experiment: Cytotoxicity against mouse RAW264.7 cells assessed as cell viability at 1 to 5 uM incubated for 24 hrs by MTS assay; type: cell-based; settings: raw264.7, 24 h
Summary of the method: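 RAW264.7 macrophages (passage 5–16) were grown in DMEM GlutaMAX with 10% FBS at 37 °C and 5% CO₂, then seeded at 25,000 cells/cm². The next day, medium was replaced with inhibitor-containing medium for 24 h at 37 °C. MTS reagent was added for 2 h at 37 °C in the dark. Absorbance was read at 490 nm and expressed as % of control.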

[2] = target: T1, Histone deacetylase 3 (Mus musculus) (UniProt O88895); experiment: Inhibition of HDAC3 in LPS/IFNgamma-stimulated mouse RAW264.7 cells assessed as IL-6 gene expression at 1 uM pretreated for 16 hrs followed by LPS stimulation and measured after 4 hrs by RT-qPCR analysis; type: cell-based
T1 sequence (whole entry): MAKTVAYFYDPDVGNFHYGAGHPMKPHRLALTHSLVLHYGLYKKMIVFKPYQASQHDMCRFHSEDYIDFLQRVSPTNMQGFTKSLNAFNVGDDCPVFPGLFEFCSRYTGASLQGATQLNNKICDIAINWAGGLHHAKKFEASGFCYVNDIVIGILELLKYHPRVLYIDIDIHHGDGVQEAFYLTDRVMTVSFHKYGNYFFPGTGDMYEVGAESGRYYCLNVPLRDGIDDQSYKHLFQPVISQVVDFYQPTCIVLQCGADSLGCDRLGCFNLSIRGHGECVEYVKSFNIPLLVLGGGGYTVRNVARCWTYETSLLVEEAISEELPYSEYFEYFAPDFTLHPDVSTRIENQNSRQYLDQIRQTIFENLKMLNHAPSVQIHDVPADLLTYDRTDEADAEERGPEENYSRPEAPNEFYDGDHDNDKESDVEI
Summary of the method: (§1)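 RAW264.7 cells were treated with inhibitor for 20 h in total, with LPS/IFNγ added for the final 4 h; vehicle was a proportional DMSO dilution. Cells were washed twice with DPBS, total RNA was isolated, and IL10, iNOS, IL6 and TNFα transcripts were quantified by RT-qPCR relative to vehicle. Mean ± SD of 2–3 independent experiments.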

[3] = target: T1, Histone deacetylase 3 (Mus musculus); experiment: Inhibition of HDAC3 in LPS/IFNgamma-stimulated mouse RAW264.7 cells assessed as IL-10 gene expression at 1 uM pretreated for 16 hrs followed by LPS stimulation and measured after 4 hrs by RT-qPCR analysis; type: cell-based; summary of the method: as §1
[4] = target: T1, Histone deacetylase 3 (Mus musculus); experiment: Inhibition of HDAC3 in LPS/IFNgamma-stimulated mouse RAW264.7 cells assessed as TNF-alpha gene expression at 1 uM pretreated for 16 hrs followed by LPS stimulation and measured after 4 hrs by RT-qPCR analysis; type: cell-based; summary of the method: as §1
[5] = target: T1, Histone deacetylase 3 (Mus musculus); experiment: Inhibition of HDAC3 in LPS/IFNgamma-stimulated mouse RAW264.7 cells assessed as iNOS gene expression at 1 uM pretreated for 16 hrs followed by LPS stimulation and measured after 4 hrs by RT-qPCR analysis; type: cell-based; summary of the method: as §1
[6] = target: T1, Histone deacetylase 3 (Mus musculus); experiment: Inhibition of HDAC3 in LPS/IFNgamma-stimulated mouse RAW blue cells assessed as NFkappaB transcriptional activity measured as SEAP activity at 1 to 5 uM pretreated for 16 hrs followed by LPS stimulation and measured after 4 hrs by quanti blue reagent-based reporter gene assay
Summary of the method: (§2)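 NF-κB SEAP reporter assay in RAW264.7-derived RAW-Blue cells (passage 4–14), seeded at about 550,000 cells/mL. Cells were pre-incubated with inhibitor for 16 h, then stimulated with 10 ng/mL LPS/IFNγ for 4 h. Supernatant was mixed 1:9 into QUANTI-Blue and incubated 3 h at 37 °C; absorbance was read at 650 nm as % of control. Mean ± SD of 3 independent experiments.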

[7] = target: T2, Histone deacetylase 1/2 (Mus musculus) (UniProt O09106+P70288); experiment: Inhibition of HDAC1/2 in LPS/IFNgamma-stimulated mouse RAW264.7 cells assessed as upregulation of TNF-alpha gene expression at pretreated for 16 hrs followed by LPS stimulation and measured after 4 hrs by RT-qPCR analysis; type: cell-based; summary of the method: as §1
T2 sequence (O09106 whole entry, looked up): as the sequence (Q13547 whole entry) above, with R8K, D399E, E424D counted along it
T2 sequence (P70288 whole entry, looked up): as the sequence (Q92769 whole entry) above, with V289A, T477P, T480A counted along it

[8] = target: T2, Histone deacetylase 1/2 (Mus musculus); experiment: Inhibition of HDAC1/2 in LPS/IFNgamma-stimulated mouse RAW264.7 cells assessed as upregulation of IL-10 gene expression at pretreated for 16 hrs followed by LPS stimulation and measured after 4 hrs by RT-qPCR analysis; type: cell-based; summary of the method: as §1
Homo sapiens [9] = species: Homo sapiens; experiment: Selectivity ratio of IC50 for human recombinant C-terminal His-tagged HDAC3/NCOR2 to IC50 for human recombinant C-terminal FLAG-tagged HDAC2
Summary of the method: (§3)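 Fluorogenic assay using human recombinant HDAC1 (FLAG/His), HDAC2 (FLAG) or HDAC3/NcoR2 (His) in pH 8.0 Tris buffer with NaCl, KCl, MgCl₂, 0.01% Triton-X and 1 mg/mL BSA. Enzyme, inhibitor dilutions and Boc-Lys(ε-Ac)-AMC were incubated 90 min at 37 °C. Trypsin/200 μM vorinostat stop solution was added for 30 min, then fluorescence read (ex 370/em 460 nm). IC50s came from curve fits; the ratio is HDAC3 IC50 over HDAC2 or HDAC1 IC50.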

Homo sapiens [10] = species: Homo sapiens; experiment: Selectivity ratio of IC50 for human recombinant C-terminal His-tagged HDAC3/NCOR2 to IC50 for human recombinant C-terminal His/FLAG-tagged HDAC1; summary of the method: as §3
[11] = target: T2, Histone deacetylase 1/2 (Mus musculus); experiment: Inhibition of HDAC1/2 in LPS/IFNgamma-stimulated mouse RAW264.7 cells assessed as upregulation of IL-6 gene expression at pretreated for 16 hrs followed by LPS stimulation and measured after 4 hrs by RT-qPCR analysis; type: cell-based; summary of the method: as §1
[12] = target: T2, Histone deacetylase 1/2 (Mus musculus); experiment: Inhibition of HDAC1/2 in LPS/IFNgamma-stimulated mouse RAW264.7 cells assessed as upregulation of iNOS gene expression at pretreated for 16 hrs followed by LPS stimulation and measured after 4 hrs by RT-qPCR analysis; type: cell-based; summary of the method: as §1
[13] = target: T2, Histone deacetylase 1/2 (Mus musculus); experiment: Inhibition of HDAC1/2 in LPS/IFNgamma-stimulated mouse RAW264.7 cells assessed as upregulation of IL-10 gene expression at 1 to 5 uM pretreated for 16 hrs followed by LPS stimulation and measured after 4 hrs by RT-qPCR analysis; type: cell-based; summary of the method: as §1
[14] = target: T2, Histone deacetylase 1/2 (Mus musculus); experiment: Inhibition of HDAC1/2 in LPS/IFNgamma-stimulated mouse RAW264.7 cells assessed as upregulation of IL-6 gene expression at 1 to 5 uM pretreated for 16 hrs followed by LPS stimulation and measured after 4 hrs by RT-qPCR analysis; type: cell-based; summary of the method: as §1
[15] = target: Histone deacetylase 1 (Mus musculus) (UniProt O09106); experiment: Inhibition of HDAC1 in LPS/IFNgamma-stimulated mouse RAW blue cells assessed as upregulation of NFkappaB transcriptional activity by measuring increase in SEAP activity at 1 to 5 uM pretreated for 16 hrs followed by LPS stimulation and measured after 4 hrs by quanti blue reagent-based reporter gene assay; summary of the method: as §2
Sequence of Histone deacetylase 1 (Mus musculus) (O09106 whole entry): as the sequence (Q13547 whole entry) above, with R8K, D399E, E424D counted along it

[16] = target: T2, Histone deacetylase 1/2 (Mus musculus); experiment: Inhibition of HDAC1/2 in LPS/IFNgamma-stimulated mouse RAW264.7 cells assessed as upregulation of iNOS gene expression at 1 to 5 uM pretreated for 16 hrs followed by LPS stimulation and measured after 4 hrs by RT-qPCR analysis; type: cell-based; summary of the method: as §1
[17] = target: T2, Histone deacetylase 1/2 (Mus musculus); experiment: Inhibition of HDAC1/2 in LPS/IFNgamma-stimulated mouse RAW264.7 cells assessed as upregulation of TNF-alpha gene expression at 1 to 5 uM pretreated for 16 hrs followed by LPS stimulation and measured after 4 hrs by RT-qPCR analysis; type: cell-based; summary of the method: as §1

SMILES | pIC50 (Histone deacetylase 2) | pIC50 [1] | pIC50 (Histone deacetylase 1) | Activity (RAW264.7) | further results
C[C@H](Nc1ccccc1)c1ccc(C(=O)Nc2ccccc2N)cc1 | 5.08 | 4.96 | 5.62 | Non-Toxic | –
Nc1cc(F)ccc1NC(=O)/C=C/c1cnn(C/C=C/c2ccccc2)c1 | – | – | – | Non-Toxic | Activity [2]: inactive; Activity [3]: inactive; Activity [4]: inactive; Activity [5]: inactive; Activity [6]: inactive
Nc1ccccc1NC(=O)CCCCNC(=O)c1ccccc1 | – | – | – | Non-Toxic | –
Nc1ccccc1NC(=O)c1ccc(CNC(=O)OCc2cccnc2)cc1 [ENTINOSTAT] | – | – | – | Non-Toxic | –
CC(Nc1ccccc1)c1ccc(C(=O)Nc2ccccc2N)cc1 (stereo not drawn) | 5.15 | 5.07 | 5.64 | Non-Toxic | Activity [7]: Active; Activity [8]: Active; Ratio IC50 (Homo sapiens [9]): 1.2; Ratio IC50 (Homo sapiens [10]): 3.7; Activity [11]: Active; Activity [12]: Active
Nc1ccccc1NC(=O)c1ccc(C(=O)Nc2ccccc2)cc1 | 5.27 | 4.80 | 5.52 | – | Ratio IC50 (Homo sapiens [9]): 3; Ratio IC50 (Homo sapiens [10]): 5.3

Second part, led by results:

pIC50 (Histone deacetylase 2) | pIC50 [1] | pIC50 (Histone deacetylase 1) | SMILES | Activity (RAW264.7) | further results
5.43 | 5.92 | 5.72 | Nc1ccccc1NC(=O)CCCCCC(=O)c1ccccc1 | – | –
5.89 | 6.40 | 5.92 | Nc1ccccc1NC(=O)CCCCCNc1ccccc1 | – | –
5.38 | 5.30 | 5.89 | C[C@@H](Nc1ccccc1)c1ccc(C(=O)Nc2ccccc2N)cc1 | Non-Toxic | Activity [13]: Active; Activity [14]: Active; Activity [15]: Active; Activity [16]: Active; Activity [17]: Active
6.30 | 5.55 | 6.00 | CN(Cc1ccc(C(=O)Nc2ccccc2N)cc1)c1ccccc1 | – | –
5.85 | 6.22 | 6.00 | Nc1ccccc1NC(=O)c1ccc(CNc2ccccc2)cc1 | – | –
